# Screening results (PubChem)
# Sampled rows, rich in hits. Any-hit rate of the full collection: about 5.6%.
# CHOP inh – inhibitors of CHOP promoter induction, primary screen, cell-based, unfolded protein response, luciferase reporter. 220,000 compounds, 3.8% hits. CHO-K1 CHOP-promoter luciferase, tunicamycin-induced, 15-18 h. AID 2732, 2010. inhibition, % at 10 µM;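 active = compounds that reduced the stress-induced luciferase reporter signal by more than about 70% of percent inhibition, limit read from the data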;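 also: 0% = tunicamycin plus vehicle and 100% = wells without tunicamycin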
# NR3A LBD binder – binders of NR3A ligand-binding domain, primary screen, biophysical, differential scanning fluorimetry, uHTS; Tm shift relative to glycine control, % at 25 µM; 340,000 compounds, 2.5% hits; NR3A LBD differential scanning fluorimetry, Tm shift; 0% = protein alone, 100% = glycine-bound protein; Glutamate receptor ionotropic, NMDA 3A (GRIN3A) ligand-binding domain; AID 1259313, 2017;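 active = melting temperature shift of at least 10% of the positive control shift, at one fixed dose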
# MPTP inh – mitochondrial permeability transition pore inhibitors, primary screen, biochemical, isolated mouse mitochondria, absorbance. Ca2+ swelling absorbance, 30 min. inhibition, % at 10 µM. 360,000 compounds, 1.4% hits;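 active = inhibition of 50% or more, scaled per plate between neutral and stimulator controls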;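 also: 0% = DMSO wells given calcium and 100% = 1 mM EGTA wells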
# aDG glyco act – activators of alpha-DG glycosylation, primary screen, uHTS, Pro5-aDG cells, AlphaScreen | alpha-DG glycosylation AlphaScreen (IIH6); 0% Pro5, 100% B10-LARGE cell signal | activation, % at 10 µM | 360,000 compounds, 0.22% hits | AID 624168, 2012;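 active = activation of at least 8% versus controls, or a plate z-score of at least 8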;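 also: Pro5 are CHO cells carrying HIG-tagged alpha-DG that lacks glycosylation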
# UPR CHOP act – activators of apoptotic CHOP UPR arm, primary screen, cell-based, CHO-CHOP luciferase reporter, luminescence, uHTS; UPR activation; percent of tunicamycin response over DMSO baseline; activation, % at 10 µM; 330,000 compounds, 0.34% hits;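 active = at 10 µM dose, activation of 40% or more, normalized to positive control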;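 also: 100% = tunicamycin at 10 µg/mL and 0% = DMSO alone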
#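 Assay system: CHO-CHOP cells, stable luciferase reporter of PERK-eIF2a-CHOP signalling / Buffer or medium: F12 plus 10% serum / Compound dosing: one dose, 10 µM in 0.5% DMSO / Times: 6 h compound treatment, 37 °C / Technique: luciferase luminescence / Read-out: % reporter activation, DMSO baseline versus tunicamycin full activation / Benchmarks: tunicamycin and DMSO controls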
# XBP1 UPR activ – activators of adaptive XBP1 UPR arm, primary screen, cell-based, CHO-XBP1 luciferase reporter, luminescence, uHTS; IRE1-XBP1 UPR activation; percent of tunicamycin response, DMSO as zero; activation, % at 20 µM; 330,000 compounds, 0.33% hits; AID 463104, 2010;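 active = versus positive control, 20 µM dose yields 30% or more activation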;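 also: 100% = tunicamycin at 10 µg/mL and 0% = DMSO only wells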
#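 Material: CHO cell line with stable XBP1 luciferase reporter; schedule: 16-18 h cell attachment at 37 °C, then 6 h compound exposure; signal: glow luminescence from Steady-Glo reagent; medium: serum-containing F12 medium, 10% FBS; benchmarks: tunicamycin 10 µg/mL and vehicle-only wells; read-out: percent activation relative to tunicamycin reference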
# Numbers without * were called inactive; / = not tested or not shown.
SMILES,CHOP inh,NR3A LBD binder,MPTP inh,aDG glyco act,UPR CHOP act,XBP1 UPR activ
O=C(O)CSC1CC(=O)N(c2ccc(Br)cc2)C1=O (stereo not given),/,1,0,0,-2,-2
COc1cccc(CN2CC(C(=O)NCc3cccc(N4CCCC4)c3)CCC2=O)c1 (stereo not given),/,-6,0,0,4,-1
O=C(NNC(=O)c1csc(N2CCOCC2)n1)c1ccc(Cl)nc1,/,1,0,0,0,0
COc1ccc(/C=C2\CC/C(=C\c3ccc(OC)c(OC)c3)C2=O)cc1OC,31,16*,-21,0,3,0
CC(C)c1c(C(=O)N/N=C/c2ccc(OCc3ccc(F)cc3)cc2)nnn1-c1nonc1N,/,29*,1,0,2,0
COc1cc(/C=N/NC(=S)NCc2ccco2)cc(OC)c1OC,5,58*,0,0,1,0
COc1ccccc1/C=C\C=N\n1c(-c2ccc(Cl)cc2)n[nH]c1=S,89*,-6,3,0,1,4
O=C1OCCN1C(=O)[C@H]1[C@H](c2ccc([N+](=O)[O-])cc2)C(c2ccc(F)cc2)=NN1c1ccc(Br)cc1,/,13*,2,0,2,-2
Cc1[nH]c2ccccc2c1N=Nc1ccccc1C(=O)O,34,-11,6,0,0,-1
CCOc1ccc(NC(=O)CSc2nnnn2-c2ccc(C(N)=O)cc2)cc1,/,0,5,0,-1,-3
CCCN(C(=O)COC(=O)CC1CCCCC1)c1c(N)n(Cc2ccccc2)c(=O)[nH]c1=O,/,-3,2,0,-1,-1
CCOc1ccc(NC(=S)N(CCOC)C2CCN(C(C)C)CC2)cc1,/,10*,3,0,-1,-4
N#CC12CCCCC1CC1CCCCC1(C#N)N2Cc1ccccn1 (stereo not given),-6,10*,-5,0,0,1
COc1cc(NC(=O)CN2C(=O)C(=O)N(CC(C)C)C2=O)cc(OC)c1,/,29*,1,0,-1,-2
COc1ccc(/C=C2\Sc3ccc(C(=O)N4CCCC4)cc3N(C)C2=O)cc1OC,/,-2,0,1,0,-1
O=C(/C=C/c1ccccc1Cl)Nc1cccnc1,/,0,0,0,6,-2
Cc1nc2scc(-c3ccc(C(C)(C)C)cc3)c2c(=O)n1N,76*,-1,3,1,1,3
CCn1nc(C)c(/C=N/NC(=O)c2c[nH]c3ccccc23)c1C,11,-2,0,0,10,1
O=C(NCC12CC3CC(CC(C3)C1)C2)c1cc2n(n1)C(C(F)(F)F)CC(c1ccco1)N2 (stereo not given),102*,-6,1,0,-1,-4
O=[N+]([O-])c1ccc(N2CCCC2)cc1NC(c1ccccc1)c1ccccc1,15,14*,1,0,-3,-4
Cn1c(NCc2ccco2)nc2c1c(=O)n(Cc1ccc(Cl)cc1Cl)c(=O)n2C,88*,2,3,0,0,-2
CC1CCN(S(=O)(=O)c2cccc(C(=O)Nc3ccccc3)c2)CC1,1,-7,-1,0,-2,-2
COC(=O)c1cc(C(=O)c2ccc(Cl)cc2Cl)cn1C,72*,-2,0,0,4,-1
C(=C\c1ccccc1)/C=N/Nc1nc2ccccc2s1,49,-4,8,0,2,1
CC1(C)Oc2ccc3ccc(=O)oc3c2C(N2CCCCC2)C1O (stereo not given),-6,-1,0,0,-3,1
SMILES,CHOP inh,NR3A LBD binder,MPTP inh,aDG glyco act,UPR CHOP act,XBP1 UPR activ
O=C(NC1CCCC1)C1c2ccccc2OCC(=O)N1CCCN1CCOCC1 (stereo not given),/,/,0,0,/,/
CC(C)(C)c1ccc(-n2nc(C#N)c(Cl)cc2=O)cc1,108*,3,-3,-1,-9,-10
COc1ccc(C(=O)/C=C/Sc2nc3ccccc3o2)cc1,82*,-12,3,0,-3,-8
CC(C)N1C/C(=C/c2cccnc2)C(=O)/C(=C/c2cccnc2)C1,100*,-1,0,0,/,/
COc1ccc(Oc2cn[nH]c2-c2ccc(O)cc2O)cc1,20,15*,0,0,-3,2
CNc1cc(N2CCN(S(=O)(=O)N(C)C)CC2)ccc1[N+](=O)[O-],10,10*,0,-1,2,-1
O=C(NCC(=O)N1CCCCCCC1)c1ccc(Cl)c(Cl)c1,/,/,-2,0,/,/
COc1cc(C(=O)OCC(=O)NCCC2=CCCCC2)ccc1OCC(C)C,/,0,0,0,-2,-2
CCCCCCCC#Cc1ccccc1/C=N/S(=O)c1ccc(C)cc1 (stereo not given),10,16*,/,/,4,29
Cc1cc(N/N=C/c2ccccc2)nc(NCc2ccccc2)n1,44,9,12,2,2,-1
O=C(Nc1ccc(NC(=O)c2ccco2)c(Cl)c1)c1ccc2c(c1)OCCO2,13,31*,0,0,3,5
COC(=O)Cc1ccc(NC(=S)N2CCN(CCO)CC2)cc1,/,-1,1,0,2,-1
CCN(CC)CCC(=O)NN,12,2,-2,0,-1,6
O=C(Nc1nnc(-c2ccccc2Cl)o1)c1ccco1,-21,0,-2,0,2,2
Cc1sc2ncn(CCn3cnc4sc(C)c(C)c4c3=O)c(=O)c2c1C,90*,0,22,1,-2,5
CCc1ccc(Nc2n[n+](-c3ccccc3)c(-c3ccc(OCc4ccccc4)cc3)s2)cc1,/,-9,2,2,4,0
